How the values were obtained:
Prostaglandin E synthase [1] = biological target: T1, Prostaglandin E synthase (Homo sapiens, UniProt O14684); experiment: Inhibition of recombinant human mPGES1 expressed in CHO cells assessed as reduction in PGE2 production using PGH2 as substrate incubated for 10 mins followed by substrate addition measured for 1 min; format: cell-based
T1 sequence (O14684 whole entry): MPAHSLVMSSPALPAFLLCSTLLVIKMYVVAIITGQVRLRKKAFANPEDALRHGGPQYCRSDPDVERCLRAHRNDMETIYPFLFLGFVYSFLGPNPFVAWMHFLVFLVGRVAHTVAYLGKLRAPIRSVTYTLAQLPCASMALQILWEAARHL

Prostaglandin E synthase [2] = biological target: T1, Prostaglandin E synthase; experiment: Inhibition of mPGES1 in human A549 cells assessed as reduction in IL-1beta-induced PGE2 production preincubated for 30 mins followed by incubation with IL-1beta for 16 to 20 hrs measured after 10 mins by HTRF assay; format: cell-based
Prostaglandin E synthase [3] = biological target: T1, Prostaglandin E synthase; experiment: Inhibition of mPGES1 in human whole blood assessed as reduction in LPS-induced PGE2 production measured after 20 to 24 hrs
[4] = Apparent passive permeability of the compound by PAMPA; format: ADME
In short: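 Passive permeability by PAMPA, using a 2% lecithin in dodecane membrane. Run in triplicate.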

CYP2C9 = CYP2C9 (Homo sapiens, UniProt P11712); experiment: Inhibition of CYP2C9 in human liver microsomes at 10 uM after 20 mins in presence of NADPH by LC-MS/MS analysis; format: ADME
In short: (§1)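 Percent inhibition of each CYP isoform by test compound at 10 µM, compared with a no-inhibitor control. Run in triplicate.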

[5] = Metabolic stability in guinea pig liver microsomes assessed as parent compound remaining at 1 uM after 60 mins in presence of NADPH by LC-MS/MS analysis; format: ADME, Cavia porcellus, microsome; settings: read-out: Stability
In short: (§2)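 Compound incubated 60 min at 37 °C with human, rat or guinea pig liver microsomes; percent parent remaining, triplicates.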

[6] = Metabolic stability in human liver microsomes assessed as parent compound remaining at 1 uM after 60 mins in presence of NADPH by LC-MS/MS analysis; format: ADME, microsome; settings: read-out: Stability; in short: as §2
CYP1A2 = biological target: T2, CYP1A2 (Homo sapiens, UniProt P05177); experiment: Inhibition of CYP1A2 in human liver microsomes at 10 uM after 20 mins in presence of NADPH by LC-MS/MS analysis; format: ADME; in short: as §1
T2 sequence (P05177 whole entry): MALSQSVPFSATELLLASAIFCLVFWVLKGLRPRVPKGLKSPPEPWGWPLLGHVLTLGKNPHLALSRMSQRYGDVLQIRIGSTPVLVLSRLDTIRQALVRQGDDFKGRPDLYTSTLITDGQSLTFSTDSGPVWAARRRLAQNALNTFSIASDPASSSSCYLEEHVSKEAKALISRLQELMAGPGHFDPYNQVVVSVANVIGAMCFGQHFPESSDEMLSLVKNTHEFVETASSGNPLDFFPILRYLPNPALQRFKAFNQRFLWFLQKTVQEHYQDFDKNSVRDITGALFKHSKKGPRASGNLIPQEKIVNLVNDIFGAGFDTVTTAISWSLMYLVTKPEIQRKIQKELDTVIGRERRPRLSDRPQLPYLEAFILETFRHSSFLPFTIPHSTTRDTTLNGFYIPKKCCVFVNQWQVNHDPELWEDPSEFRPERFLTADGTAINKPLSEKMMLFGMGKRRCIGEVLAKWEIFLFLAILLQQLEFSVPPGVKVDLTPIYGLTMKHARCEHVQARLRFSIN

CYP2D6 = CYP2D6 (Homo sapiens, UniProt P10635); experiment: (§3) Inhibition of CYP2D6 in human liver microsomes at 10 uM after 20 mins in presence of NADPH by LC-MS/MS analysis; format: ADME; settings: liver microsomes; in short: as §1
[7] = Protein binding in guinea pig plasma at 10 uM after 5 hrs by equilibrium dialysis based LC-MS/MS analysis; format: ADME, cell-free, Cavia porcellus; settings: read-out: PPB (converted)
In short: (§4)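 Equilibrium dialysis at 10 μM compound; result expressed as percent bound.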

CYP3A4 = CYP3A4 (Homo sapiens, UniProt P08684); experiment: Inhibition of CYP3A4 in human liver microsomes at 10 uM after 20 mins in presence of NADPH by LC-MS/MS analysis; format: ADME; in short: as §1
[8] = Protein binding in human plasma at 10 uM after 5 hrs by equilibrium dialysis based LC-MS/MS analysis; format: ADME, cell-free; settings: read-out: PPB (converted); in short: as §4
CYP2C19 = CYP2C19 (Homo sapiens, UniProt P33261); experiment: Inhibition of CYP2C19 in human liver microsomes at 10 uM after 40 mins in presence of NADPH by LC-MS/MS analysis; format: ADME; in short: as §1
[9] = Metabolic stability in rat liver microsomes assessed as parent compound remaining at 1 uM after 60 mins in presence of NADPH by LC-MS/MS analysis; format: ADME, microsome; settings: read-out: Stability; in short: as §2
hERG (KCNH2) = hERG (KCNH2) (Homo sapiens, UniProt Q12809); experiment: Inhibition of human ERG at 10 uM by patch clamp assay relative to control
In short: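 hERG current measured by patch clamp with test compound at 10 µM; result given as % inhibition.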

Cytochrome P450 2D6 = Cytochrome P450 2D6 (Homo sapiens, UniProt P10635); experiment: as §3; format: ADME; settings: microsomes, 20 min, 10 µM; in short: as §1
Sequence of Cytochrome P450 2D6 (P10635 whole entry): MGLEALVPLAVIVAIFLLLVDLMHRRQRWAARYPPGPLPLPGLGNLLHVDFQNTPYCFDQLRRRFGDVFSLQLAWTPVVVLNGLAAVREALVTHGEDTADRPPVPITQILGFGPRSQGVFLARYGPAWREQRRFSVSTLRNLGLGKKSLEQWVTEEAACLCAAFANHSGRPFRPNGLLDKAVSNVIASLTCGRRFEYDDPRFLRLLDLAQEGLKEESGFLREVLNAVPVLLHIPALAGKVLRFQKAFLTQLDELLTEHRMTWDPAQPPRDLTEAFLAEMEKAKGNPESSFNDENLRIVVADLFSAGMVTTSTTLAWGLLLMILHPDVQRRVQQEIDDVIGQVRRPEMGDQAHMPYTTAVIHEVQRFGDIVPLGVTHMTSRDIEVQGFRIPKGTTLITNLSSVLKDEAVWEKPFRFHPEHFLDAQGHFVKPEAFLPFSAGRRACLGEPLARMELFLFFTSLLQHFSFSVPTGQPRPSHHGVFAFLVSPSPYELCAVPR

Sequence of CYP2C19 (P33261 whole entry): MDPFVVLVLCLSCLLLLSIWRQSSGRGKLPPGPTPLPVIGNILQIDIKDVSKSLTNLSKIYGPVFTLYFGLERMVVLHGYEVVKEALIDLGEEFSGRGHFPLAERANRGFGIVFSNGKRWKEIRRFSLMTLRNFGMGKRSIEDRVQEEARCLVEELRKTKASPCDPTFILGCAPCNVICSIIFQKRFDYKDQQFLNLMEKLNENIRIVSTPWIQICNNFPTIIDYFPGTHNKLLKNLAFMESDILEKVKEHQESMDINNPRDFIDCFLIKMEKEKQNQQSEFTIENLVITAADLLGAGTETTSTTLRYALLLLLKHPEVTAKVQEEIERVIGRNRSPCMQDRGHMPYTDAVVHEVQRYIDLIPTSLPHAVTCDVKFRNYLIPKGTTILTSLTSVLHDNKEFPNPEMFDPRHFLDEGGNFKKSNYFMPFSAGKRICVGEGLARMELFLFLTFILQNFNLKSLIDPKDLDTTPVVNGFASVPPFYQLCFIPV
Sequence of CYP3A4 (P08684 whole entry): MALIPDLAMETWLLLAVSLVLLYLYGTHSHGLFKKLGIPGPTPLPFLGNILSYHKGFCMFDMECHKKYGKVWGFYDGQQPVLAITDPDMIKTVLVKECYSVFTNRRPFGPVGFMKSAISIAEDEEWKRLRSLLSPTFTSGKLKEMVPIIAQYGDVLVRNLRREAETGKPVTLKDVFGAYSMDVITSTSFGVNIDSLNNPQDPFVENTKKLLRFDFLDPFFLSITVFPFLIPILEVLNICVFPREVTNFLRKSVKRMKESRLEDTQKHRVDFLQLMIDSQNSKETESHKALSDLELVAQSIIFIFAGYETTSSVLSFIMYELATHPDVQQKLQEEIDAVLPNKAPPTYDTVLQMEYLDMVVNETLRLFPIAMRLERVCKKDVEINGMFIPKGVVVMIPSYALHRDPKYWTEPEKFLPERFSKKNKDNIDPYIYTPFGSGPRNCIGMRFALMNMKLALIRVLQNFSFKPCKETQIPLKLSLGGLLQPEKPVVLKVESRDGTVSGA
Sequence of CYP2D6 (P10635 whole entry): as the sequence (P10635 whole entry) above
Sequence of CYP2C9 (P11712 whole entry, canonical isoform): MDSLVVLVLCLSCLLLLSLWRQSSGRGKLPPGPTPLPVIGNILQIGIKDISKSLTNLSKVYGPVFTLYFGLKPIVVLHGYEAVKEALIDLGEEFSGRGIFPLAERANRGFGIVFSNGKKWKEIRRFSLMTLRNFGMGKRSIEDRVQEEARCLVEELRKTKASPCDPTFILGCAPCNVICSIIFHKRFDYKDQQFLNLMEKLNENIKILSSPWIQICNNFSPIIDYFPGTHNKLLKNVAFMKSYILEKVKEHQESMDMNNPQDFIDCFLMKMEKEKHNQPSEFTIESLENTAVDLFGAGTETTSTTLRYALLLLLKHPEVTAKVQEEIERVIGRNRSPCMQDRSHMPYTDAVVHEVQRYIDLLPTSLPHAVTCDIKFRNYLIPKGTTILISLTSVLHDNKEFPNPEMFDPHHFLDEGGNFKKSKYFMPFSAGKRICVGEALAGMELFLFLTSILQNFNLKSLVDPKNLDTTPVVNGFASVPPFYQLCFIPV
Sequence of hERG (KCNH2) (Q12809 whole entry): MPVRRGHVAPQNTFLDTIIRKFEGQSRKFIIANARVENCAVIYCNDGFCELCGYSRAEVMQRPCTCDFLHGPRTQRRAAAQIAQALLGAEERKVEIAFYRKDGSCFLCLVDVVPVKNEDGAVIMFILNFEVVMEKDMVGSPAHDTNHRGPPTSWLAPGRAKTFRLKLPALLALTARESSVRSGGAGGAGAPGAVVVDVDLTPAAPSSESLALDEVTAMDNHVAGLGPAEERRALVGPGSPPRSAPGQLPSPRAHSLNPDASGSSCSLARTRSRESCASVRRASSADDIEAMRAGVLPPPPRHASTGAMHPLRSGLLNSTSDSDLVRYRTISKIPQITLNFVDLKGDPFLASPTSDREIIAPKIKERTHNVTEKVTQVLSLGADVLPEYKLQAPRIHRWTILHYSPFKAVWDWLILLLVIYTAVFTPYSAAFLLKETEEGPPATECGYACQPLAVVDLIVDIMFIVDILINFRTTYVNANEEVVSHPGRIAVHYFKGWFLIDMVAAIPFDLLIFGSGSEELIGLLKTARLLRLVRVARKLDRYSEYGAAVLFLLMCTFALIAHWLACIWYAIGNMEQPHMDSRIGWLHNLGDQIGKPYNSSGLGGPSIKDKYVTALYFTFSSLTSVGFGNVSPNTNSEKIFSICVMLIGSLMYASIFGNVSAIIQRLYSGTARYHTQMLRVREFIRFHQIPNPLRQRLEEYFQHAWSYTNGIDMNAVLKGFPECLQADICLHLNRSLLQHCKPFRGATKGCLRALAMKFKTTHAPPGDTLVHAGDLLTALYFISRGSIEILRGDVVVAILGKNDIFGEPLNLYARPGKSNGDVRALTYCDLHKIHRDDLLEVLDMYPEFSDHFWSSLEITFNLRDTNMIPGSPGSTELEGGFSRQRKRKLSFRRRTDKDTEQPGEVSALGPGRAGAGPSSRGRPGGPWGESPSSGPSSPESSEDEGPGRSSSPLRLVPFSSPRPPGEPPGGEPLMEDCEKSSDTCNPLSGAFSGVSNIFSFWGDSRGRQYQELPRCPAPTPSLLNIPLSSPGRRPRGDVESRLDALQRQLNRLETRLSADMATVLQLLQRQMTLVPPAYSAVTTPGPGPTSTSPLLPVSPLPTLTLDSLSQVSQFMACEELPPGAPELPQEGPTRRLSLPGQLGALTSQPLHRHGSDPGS

Structure (SMILES) | IC50 (Prostaglandin E synthase [1]) [nM] | IC50 (Prostaglandin E synthase [2]) [nM] | IC50 (Prostaglandin E synthase [3]) [nM] | Papp [4] [×10⁻⁶ cm/s] | inhibition at 20 min, 10 µM (CYP2C9) [%] | remaining at 1 h, 1 µM [5] [%] | remaining at 1 h, 1 µM [6] [%] | inhibition at 20 min, 10 µM (CYP1A2) [%] | inhibition at 20 min, 10 µM (CYP2D6) [%] | fraction unbound at 5 h, 10 µM [7] | inhibition at 20 min, 10 µM (CYP3A4) [%] | fraction unbound at 5 h, 10 µM [8] | inhibition at 40 min, 10 µM (CYP2C19) [%] | remaining at 1 h, 1 µM [9] [%] | inhibition at 10 µM (hERG (KCNH2)) [%] | inhibition (INH) (Cytochrome P450 2D6)
CC1(C)Cc2c(c(C(=O)Nc3ccc(C(F)(F)F)cn3)cc3nc(Nc4c(F)cccc4Cl)[nH]c23)O1 | 25 | 14 | 955 |  |  |  |  |  |  |  |  |  |  |  |  | 
CC1(C)Cc2c(c(C(=O)Nc3ccccc3C(F)(F)F)cc3nc(Nc4c(F)cccc4Cl)[nH]c23)O1 | 5.1 | 9.7 | 536 | 0.12 | 29 | 89 | 93 | 17 | 4 | < 0.005 | 11 | < 0.005 | 46 |  |  | 
CC1(C)Cc2c(c(C(=O)Nc3cc(C(F)F)ccc3F)cc3nc(Nc4c(F)cccc4Cl)[nH]c23)O1 | 9.2 | 6.3 | 336 |  | 42 | 68 | 88 | 31 | -1 | 0.005 | 4 | 0.0018 | 22 | 86 |  | 
Cc1cc(C(F)(F)F)ccc1NC(=O)c1cc2nc(Nc3c(F)cccc3Cl)[nH]c2c2c1OC(C)(C)C2 | 6.1 | 6 | 270 | 0.31 | 1 | 72 | 82 | 26 | 16 |  | 20 |  | 38 | 91 | 16.2 | 
Cn1c(Nc2c(F)cccc2Cl)nc2cc(C(=O)Nc3ccc(C(F)(F)F)cc3)c3c(c21)CC(C)(C)O3 |  |  |  |  | 44 | 68 | 100 | 34 | -5 |  |  |  | -7 | 68 |  | 
Cc1ccc(NC(=O)c2cc3nc(Nc4c(F)cccc4Cl)n(C)c3c3c2OC(C)(C)C3)c(F)c1 | 16 | 3.1 | 177 |  | 52 | 58 | 68 | 26 | 14 | < 0.005 | 23 | < 0.005 | 24 | 71 | 12.8 | 
Cc1cccc(Cl)c1Nc1nc2cc(C(=O)Nc3ccc(C(F)(F)F)cn3)c3c(c2[nH]1)CC(C)(C)O3 | 32 | 27 |  |  |  |  |  |  |  |  |  |  |  |  |  | 
CC1(C)Cc2c(c(C(=O)Nc3c(F)cccc3F)cc3nc(Nc4c(Cl)cccc4Cl)[nH]c23)O1 | 6.4 | 15 | 661 |  | 35 | 80 | 72 | 14 |  |  | 24 |  | 41 |  |  | Not Active
Cn1c(Nc2c(F)cccc2Cl)nc2cc(C(=O)Nc3ccc(C(F)(F)F)cn3)c3c(c21)CC(C)(C)O3 | 12 | 4 | 673 |  | 52 | 69 | 58 | 14 | 3 | 0.0035 | 17 | 0.0015 | 10 | 66 |  | 
CC1(C)Cc2c(c(C(=O)Nc3cc(C4CC4)ccc3F)cc3nc(Nc4c(Cl)cccc4Cl)[nH]c23)O1 | 16 | 3.2 | 197 |  | 26 | 74 | 95 | 14 | 5 |  | 21 |  | 10 | 92 |  | 
Cc1cccc(Cl)c1Nc1nc2cc(C(=O)Nc3ccc(F)c(C(F)(F)F)c3)c3c(c2[nH]1)CC(C)(C)O3 | 5.4 | 10 | 876 |  | 47 | 80 | 95 |  |  |  | 30 |  | 31 | 97 |  | 
CC1(C)Cc2c(c(C(=O)Nc3cc(C4CC4)ccc3F)cc3nc(Nc4c(F)cccc4Cl)[nH]c23)O1 | 3.6 | 6 | 1380 |  | 42 | 93 | 100 | 36 | 7 |  | -12 |  | 22 | 93 |  | 
CC1(C)Cc2c(c(C(=O)Nc3ccc(C(F)(F)F)cc3F)cc3nc(Nc4c(F)cccc4Cl)[nH]c23)O1 | 3.1 | 9.6 | 570 |  | 39 | 80 | 100 |  |  | < 0.005 | 37 | < 0.005 | 16 |  |  | 
CC1(C)Cc2c(c(C(=O)Nc3ccccc3C(F)(F)F)cc3nc(Nc4c(Cl)cccc4Cl)[nH]c23)O1 | 4.9 | 5.2 | 506 |  | 16 | 86 |  | 18 |  |  | 17 |  | 30 |  |  | Not Active
Cn1c(Nc2c(F)cccc2Cl)nc2cc(C(=O)Nc3ccc(C4CC4)cc3)c3c(c21)CC(C)(C)O3 | 4.9 | 4.3 | 350 |  | 47 | 51 | 97 | 41 | 25 |  | 19 |  | 24 | 96 |  | 
Cc1cccc(Cl)c1Nc1nc2cc(C(=O)Nc3ccc(C(F)(F)F)cc3)c3c(c2[nH]1)CC(C)(C)O3 | 14 | 11 | 337 |  | 46 | 62 | 100 | 25 | 6 | < 0.005 | 34 | < 0.005 | 19 |  |  | 
Cc1cccc(Cl)c1Nc1nc2cc(C(=O)Nc3cc(C4CC4)ccc3F)c3c(c2[nH]1)CC(C)(C)O3 | 10 |  | 447 |  | 12 | 55 | 93 | 14 | 31 |  | -13 |  | 24 | 89 |  | 
